{
  "source": "ChEMBL document CHEMBL1240500",
  "about": "“Peptidyl alpha-ketoamides with nucleobases, methylpiperazine, and dimethylaminoalkyl substituents as calpain inhibitors” (J Med Chem, 2010)",
  "data": [
    {"molecular_target": "T1, Calpain-1 catalytic subunit (Sus scrofa) (UniProt P35750)", "T1 sequence (whole entry)": "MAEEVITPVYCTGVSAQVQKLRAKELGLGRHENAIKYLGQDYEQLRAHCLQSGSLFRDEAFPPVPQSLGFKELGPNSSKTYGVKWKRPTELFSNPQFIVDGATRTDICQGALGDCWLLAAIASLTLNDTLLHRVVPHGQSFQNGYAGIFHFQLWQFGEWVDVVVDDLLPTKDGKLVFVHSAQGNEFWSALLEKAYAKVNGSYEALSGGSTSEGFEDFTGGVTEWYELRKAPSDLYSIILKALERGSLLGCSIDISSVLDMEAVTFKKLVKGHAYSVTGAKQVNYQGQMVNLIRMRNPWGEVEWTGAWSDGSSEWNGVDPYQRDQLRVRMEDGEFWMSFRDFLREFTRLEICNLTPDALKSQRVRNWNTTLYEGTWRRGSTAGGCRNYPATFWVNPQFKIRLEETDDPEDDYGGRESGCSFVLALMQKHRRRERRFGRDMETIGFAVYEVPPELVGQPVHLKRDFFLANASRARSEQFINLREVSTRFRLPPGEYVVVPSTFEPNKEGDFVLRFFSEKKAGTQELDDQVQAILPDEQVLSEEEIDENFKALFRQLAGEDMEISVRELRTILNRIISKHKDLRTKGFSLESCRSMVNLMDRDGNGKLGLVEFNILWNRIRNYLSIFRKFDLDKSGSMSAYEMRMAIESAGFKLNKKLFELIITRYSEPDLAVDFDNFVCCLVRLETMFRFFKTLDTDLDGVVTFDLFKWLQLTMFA", "experiment": "Ratio of compound Ki to AK295 Ki for porcine erythrocyte calpain 1", "settings": "not given", "values": [
      {"smiles": "CCC(NC(=O)[C@H](CC(C)C)NC(=O)OCc1ccccc1)C(=O)C(=O)NCCCn1cnc2c(N)ncnc21", "note": "(stereo not given in full)", "Ratio": 3}
    ]},
    {"molecular_target": "Cathepsin B (Homo sapiens, UniProt P07858)", "experiment": "Inhibition of human liver cathepsin B", "settings": "not given", "method_in_brief": "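Human liver cathepsin B was DTT-activated (final 0.4 µM) in 0.1 M NaHPO4 pH 6.0 with 1.25 mM EDTA, 0.01% Brij and <5% DMSO. Cbz-Arg-Arg-AMC was used at 0.5, 0.2 and 0.1 µM, with ≥5 inhibitor concentrations. AMC fluorescence was read at ex 360/em 465 nm. Ki was taken from Dixon plots of 1/v versus [I].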", "units": {"Ki": "nM"}, "values": [
      {"smiles": "CC(C)C[C@H](NC(=O)OCc1ccccc1)C(=O)NC(Cc1ccccc1)C(=O)C(=O)NCCCN(C)C", "note": "(stereo not given in full)", "Ki": 75500},
      {"smiles": "CCC(NC(=O)[C@H](CC(C)C)NC(=O)OCc1ccccc1)C(=O)C(=O)NCCCn1ccc(N)nc1=O", "note": "(stereo not given in full)", "Ki": 750},
      {"smiles": "CC(C)C[C@H](NC(=O)OCc1ccccc1)C(=O)NC(Cc1ccccc1)C(=O)C(=O)NCCCN1CCN(C)CC1", "note": "(stereo not given in full)", "Ki": 111000},
      {"smiles": "CC(C)C[C@H](NC(=O)OCc1ccccc1)C(=O)NC(Cc1ccccc1)C(=O)C(=O)NCCN(C)C", "note": "(stereo not given in full)", "Ki": 475000},
      {"smiles": "CC(C)C[C@H](NC(=O)OCc1ccccc1)C(=O)NC(Cc1ccccc1)C(=O)C(=O)NCCCn1ccc(N)nc1=O", "note": "(stereo not given in full)", "Ki": 440},
      {"smiles": "CCC(NC(=O)[C@H](CC(C)C)NC(=O)OCc1ccccc1)C(=O)C(=O)NCCCn1cnc2c(N)ncnc21", "note": "(stereo not given in full)", "Ki": 800}
    ]},
    {"molecular_target": "T2, Calpain-1 catalytic subunit (Sus scrofa, UniProt P35750)", "T2 sequence (P35750 whole entry)": "T1 sequence (whole entry)", "experiment": "Inhibition of porcine erythrocyte calpain 1", "settings": "not given", "units": {"Ki": "nM"}, "values": [
      {"smiles": "CC(C)C[C@H](NC(=O)OCc1ccccc1)C(=O)NC(Cc1ccccc1)C(=O)C(=O)NCCCN(C)C", "note": "(stereo not given in full)", "Ki": 226},
      {"smiles": "CCC(NC(=O)[C@H](CC(C)C)NC(=O)OCc1ccccc1)C(=O)C(=O)NCCCn1ccc(N)nc1=O", "note": "(stereo not given in full)", "Ki": 165},
      {"smiles": "CC(C)C[C@H](NC(=O)OCc1ccccc1)C(=O)NC(Cc1ccccc1)C(=O)C(=O)NCCCN1CCN(C)CC1", "note": "(stereo not given in full)", "Ki": 1370},
      {"smiles": "CC(C)C[C@H](NC(=O)OCc1ccccc1)C(=O)NC(Cc1ccccc1)C(=O)C(=O)NCCN(C)C", "note": "(stereo not given in full)", "Ki": 711},
      {"smiles": "CC(C)C[C@H](NC(=O)OCc1ccccc1)C(=O)NC(Cc1ccccc1)C(=O)C(=O)NCCCn1ccc(N)nc1=O", "note": "(stereo not given in full)", "Ki": 480},
      {"smiles": "CCC(NC(=O)[C@H](CC(C)C)NC(=O)OCc1ccccc1)C(=O)C(=O)NCCCn1cnc2c(N)ncnc21", "note": "(stereo not given in full)", "Ki": 53}
    ]},
    {"tested_on": "not listed separately", "experiment": "Drug level in C57BL/6 mouse brain at 24 mg/kg, sc after 8 hrs by HPLC analysis", "format": "ADME, organism-based", "parameters": "dose 24 mg/kg, route subcutaneous", "settings": "read-out: Drug uptake", "method_in_brief": "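7-week-old female C57BL/6 mice (N = 3 per time point) got 24 mg/kg subcutaneously, were perfused with buffered saline at 37 °C, and were killed at 1, 2, 4 or 8 h. Brain was homogenized 5% w/v in water with internal standard spiked in. LC-MS/MS used ESI+ MRM and a Symmetry Shield C18 column. Quantitation was by peak-area ratio against plasma calibration standards.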", "units": {"concentration at 8 h": "ng/g"}, "values": [
      {"smiles": "CCC(NC(=O)[C@H](CC(C)C)NC(=O)OCc1ccccc1)C(=O)C(=O)NCCCn1cnc2c(N)ncnc21", "note": "(stereo not given in full)", "concentration at 8 h": 1170}
    ]},
    {"molecular_target": "T3, Calpain-2 catalytic subunit (Sus scrofa, UniProt P43367)", "T3 sequence (P43367 whole entry)": "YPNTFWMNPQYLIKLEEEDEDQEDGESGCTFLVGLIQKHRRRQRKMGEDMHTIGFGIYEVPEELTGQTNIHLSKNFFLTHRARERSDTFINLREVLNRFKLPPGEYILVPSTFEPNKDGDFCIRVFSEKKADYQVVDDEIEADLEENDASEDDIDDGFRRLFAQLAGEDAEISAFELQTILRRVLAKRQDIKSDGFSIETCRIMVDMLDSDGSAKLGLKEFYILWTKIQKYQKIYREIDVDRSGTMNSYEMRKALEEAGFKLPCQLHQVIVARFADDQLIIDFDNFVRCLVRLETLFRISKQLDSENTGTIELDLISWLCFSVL", "experiment": "Inhibition of porcine kidney calpain 2", "settings": "not given", "units": {"Ki": "nM"}, "values": [
      {"smiles": "CC(C)C[C@H](NC(=O)OCc1ccccc1)C(=O)NC(Cc1ccccc1)C(=O)C(=O)NCCCN(C)C", "note": "(stereo not given in full)", "Ki": 844},
      {"smiles": "CCC(NC(=O)[C@H](CC(C)C)NC(=O)OCc1ccccc1)C(=O)C(=O)NCCCn1ccc(N)nc1=O", "note": "(stereo not given in full)", "Ki": 1140},
      {"smiles": "CC(C)C[C@H](NC(=O)OCc1ccccc1)C(=O)NC(Cc1ccccc1)C(=O)C(=O)NCCCN1CCN(C)CC1", "note": "(stereo not given in full)", "Ki": 6360},
      {"smiles": "CC(C)C[C@H](NC(=O)OCc1ccccc1)C(=O)NC(Cc1ccccc1)C(=O)C(=O)NCCN(C)C", "note": "(stereo not given in full)", "Ki": 3520},
      {"smiles": "CC(C)C[C@H](NC(=O)OCc1ccccc1)C(=O)NC(Cc1ccccc1)C(=O)C(=O)NCCCn1ccc(N)nc1=O", "note": "(stereo not given in full)", "Ki": 438},
      {"smiles": "CCC(NC(=O)[C@H](CC(C)C)NC(=O)OCc1ccccc1)C(=O)C(=O)NCCCn1cnc2c(N)ncnc21", "note": "(stereo not given in full)", "Ki": 70}
    ]}
  ]
}
